Source: ChEMBL document CHEMBL1949515, “Regioselective synthesis and antimicrobial activities of some novel aryloxyacetic acid derivatives” (2012)
≈ marks a conversion by molar mass, not a printed value. Calls of active or inactive are those of the source. No cut-off for these calls is given here.

How the values were obtained:
Pseudomonas aeruginosa [1] = test: Antibacterial activity against Pseudomonas aeruginosa ATCC 27953 after 24 hrs by two fold serial dilution method; assay type: functional; details: ATCC 27953, 24 h
In short: (§1)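 MIC determined by two-fold serial dilution in the appropriate nutrient broth, only for compounds that gave sizeable inhibition zones in the well diffusion screen. Final concentrations stepped down by halves from 66 (66, 33, 16.5 …).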

Pseudomonas aeruginosa [2] = test: microbe, parasite or virus in culture; details: ATCC 27953, 24 h, read-out: DIZ
Priestia megaterium [3] = test: Antibacterial activity against Bacillus megaterium after 24 hrs by two fold serial dilution method; assay type: functional; in short: as §1
Staphylococcus aureus [4] = test: microbe, parasite or virus in culture; details: ATCC 29213, 24 h, read-out: DIZ
Bacillus subtilis [5] = test: microbe, parasite or virus in culture; details: ATCC 6633, 24 h, read-out: DIZ
Escherichia coli [6] = test: Antibacterial activity against Escherichia coli ATCC 25922 after 24 hrs by two fold serial dilution method; assay type: functional; details: ATCC 25922, 24 h; in short: as §1
Micrococcus luteus [7] = test: Antibacterial activity against Sarcina lutea after 24 hrs by two fold serial dilution method; assay type: functional; in short: as §1
Klebsiella pneumoniae [8] = test: microbe, parasite or virus in culture; details: ATCC 13883, 24 h, read-out: DIZ
Bacillus subtilis [9] = test: Antibacterial activity against Bacillus subtilis ATCC 6633 after 24 hrs by two fold serial dilution method; assay type: functional; details: ATCC 6633, 24 h; in short: as §1
Priestia megaterium [10] = test: Antibacterial activity against Bacillus megaterium at 50 ug/ml after 24 hrs by agar well diffusion method; assay type: functional; details: read-out: DIZ
Staphylococcus aureus [11] = test: Antibacterial activity against Staphylococcus aureus ATCC 29213 after 24 hrs by two fold serial dilution method; assay type: functional; details: ATCC 29213, 24 h; in short: as §1
Mycolicibacterium phlei [12] = test: Antibacterial activity against Mycobacterium phlei after 24 hrs by two fold serial dilution method; assay type: functional; in short: as §1
Micrococcus luteus [13] = test: Antibacterial activity against Sarcina lutea at 50 ug/ml after 24 hrs by agar well diffusion method; assay type: functional; details: read-out: DIZ
Mycolicibacterium phlei [14] = test: Antibacterial activity against Mycobacterium phlei at 50 ug/ml after 24 hrs by agar well diffusion method; assay type: functional; details: read-out: DIZ
In short: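 Agar well diffusion. Plates were seeded with bacterial suspension at 1 × 10⁸ CFU/mL spread on nutrient agar. Wells received compound solution made as a 100 mg/mL DMSO stock. Plates were incubated 24 h at 37 °C. Read-out was inhibition zone diameter (mm), run in triplicate and averaged. Ciprofloxacin was the reference.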

Klebsiella pneumoniae [15] = test: Antibacterial activity against Klebsiella pneumoniae ATCC 13883 after 24 hrs by two fold serial dilution method; assay type: functional; details: ATCC 13883, 24 h; in short: as §1
Priestia megaterium [16] = test: Antibacterial activity against Bacillus megaterium after 24 hrs by agar well diffusion method; assay type: functional
In short: (§2)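 Agar well diffusion on nutrient agar seeded with bacterial suspension at 1 × 10⁸ CFU/mL. Wells received compound solution from a stock of 100 mg per mL DMSO. Plates incubated 24 h at 37 °C. Read-out is inhibition zone diameter (mm), done in triplicate and averaged.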

Micrococcus luteus [17] = test: Antibacterial activity against Sarcina lutea after 24 hrs by agar well diffusion method; assay type: functional; in short: as §2
Pseudomonas aeruginosa [18] = test: Antibacterial activity against Pseudomonas aeruginosa ATCC 27953 after 24 hrs by agar well diffusion method; assay type: functional; in short: as §2
Escherichia coli [19] = test: Antibacterial activity against Escherichia coli ATCC 25922 after 24 hrs by agar well diffusion method; assay type: functional; in short: as §2
Candida albicans [20] = test: Antifungal activity against Candida albicans NRRL Y-477 by two fold serial dilution method; assay type: functional; in short: as §1
Staphylococcus aureus [21] = test: Antibacterial activity against Staphylococcus aureus ATCC 29213 after 24 hrs by agar well diffusion method; assay type: functional; in short: as §2
Saccharomyces cerevisiae [22] = test: Antifungal activity against Saccharomyces cerevisiae after 48 hrs by agar well diffusion method; assay type: functional
In short: (§3)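 Fungal agar well diffusion on Sabouraud dextrose agar seeded at 1 × 10⁶ CFU/mL. Wells received compound solution from a 100 mg per mL DMSO stock. Incubation 48 h at 28 °C. Inhibition zone diameter (mm) measured in triplicate and averaged.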

Bacillus subtilis [23] = test: Antibacterial activity against Bacillus subtilis ATCC 6633 after 24 hrs by agar well diffusion method; assay type: functional; in short: as §2
Candida albicans [24] = test: Antifungal activity against Candida albicans NRRL Y-477 after 48 hrs by agar well diffusion method; assay type: functional; in short: as §3
Mycolicibacterium phlei [25] = test: Antibacterial activity against Mycobacterium phlei after 24 hrs by agar well diffusion method; assay type: functional; in short: as §2
Saccharomyces cerevisiae [26] = test: Antifungal activity against Saccharomyces cerevisiae by two fold serial dilution method; assay type: functional; in short: as §1
Klebsiella pneumoniae [27] = test: Antibacterial activity against Klebsiella pneumoniae ATCC 13883 after 24 hrs by agar well diffusion method; assay type: functional; in short: as §2
Candida albicans [28] = test: Antifungal activity against Candida albicans NRRL Y-477 at 50 ug/ml after 48 hrs by agar well diffusion method; assay type: functional; details: NRRL Y-477, 48 h, read-out: DIZ
In short: (§4)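 Fungal agar well diffusion. Plates were seeded with 1 × 10⁶ CFU/mL fungal suspension on Sabouraud dextrose agar. Wells were filled with compound solution from a 100 mg/mL DMSO stock. Plates were incubated 48 h at 28 °C. The mean inhibition zone diameter (mm) was taken from triplicate runs. Ketoconazole was the standard.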

Saccharomyces cerevisiae [29] = test: Antifungal activity against Saccharomyces cerevisiae at 50 ug/ml after 48 hrs by agar well diffusion method; assay type: functional; details: read-out: DIZ; in short: as §4

Structure (SMILES)	MIC (Priestia megaterium [3]) [µg/mL]	MIC (Escherichia coli [6]) [µg/mL]	MIC (Bacillus subtilis [9]) [µg/mL]	MIC (Klebsiella pneumoniae [15]) [µg/mL]	diameter of the inhibition zone (DIZ) (Priestia megaterium [16])	diameter of the inhibition zone (DIZ) (Micrococcus luteus [17])	diameter of the inhibition zone (DIZ) (Pseudomonas aeruginosa [18])	diameter of the inhibition zone (DIZ) (Escherichia coli [19])	MIC (Candida albicans [20]) [µg/mL]	diameter of the inhibition zone (DIZ) (Staphylococcus aureus [21])	diameter of the inhibition zone (DIZ) (Saccharomyces cerevisiae [22]) [mm]	diameter of the inhibition zone (DIZ) (Bacillus subtilis [23])	diameter of the inhibition zone (DIZ) (Candida albicans [24])	diameter of the inhibition zone (DIZ) (Mycolicibacterium phlei [25])	MIC (Saccharomyces cerevisiae [26]) [µg/mL]	diameter of the inhibition zone (DIZ) (Klebsiella pneumoniae [27]) [mm]	other results
O=C(O)c1cn(C2CC2)c2cc(N3CCNCC3)c(F)cc2c1=O [CIPROFLOXACIN]	8.25 (≈ 24.9 µM)	16.5 (≈ 49.8 µM)	8.25 (≈ 24.9 µM)	16.5 (≈ 49.8 µM)	–	–	–	–	–	–	–	–	–	–	–	–	MIC (Pseudomonas aeruginosa [1]): 16.5 µg/mL (≈ 49.8 µM); zone of inhibition at 50 µg/mL (Pseudomonas aeruginosa [2]): 24 mm; zone of inhibition at 50 µg/mL (Staphylococcus aureus [4]): 20 mm; zone of inhibition at 50 µg/mL (Bacillus subtilis [5]): 22 mm; MIC (Micrococcus luteus [7]): 16.5 µg/mL (≈ 49.8 µM); zone of inhibition at 50 µg/mL (Klebsiella pneumoniae [8]): 25 mm; zone of inhibition at 50 µg/mL (Priestia megaterium [10]): 24 mm; MIC (Staphylococcus aureus [11]): 8.25 µg/mL (≈ 24.9 µM); MIC (Mycolicibacterium phlei [12]): 16.5 µg/mL (≈ 49.8 µM); zone of inhibition at 50 µg/mL (Micrococcus luteus [13]): 20 mm; zone of inhibition at 50 µg/mL (Mycolicibacterium phlei [14]): 22 mm
CC(=N/NC(=O)COc1ccc2ccccc2c1)/C(Cl)=N\Nc1ccc(Cl)cc1	–	16.5 (≈ 38.4 µM)	–	16.5 (≈ 38.4 µM)	inactive	inactive	inactive	21 mm	33 (≈ 76.9 µM)	inactive	26	inactive	20 mm	16 mm	16.5 (≈ 38.4 µM)	24	–
CC(=N/NC(=O)COc1ccc(Cl)cc1Cl)/C(=N\Nc1ccc(Cl)cc1)Sc1ccccc1	–	–	–	16.5 (≈ 31.6 µM)	inactive	inactive	inactive	inactive	–	inactive	28	inactive	inactive	13 mm	4.12 (≈ 7.9 µM)	24	–
CC(=N/NC(=O)COc1ccc(Cl)cc1Cl)/C(Cl)=N\Nc1ccc(Cl)cc1	16.5 (≈ 36.8 µM)	–	66 (≈ 147 µM)	33 (≈ 73.6 µM)	20 mm	inactive	inactive	inactive	66 (≈ 147 µM)	inactive	24	18 mm	18 mm	15 mm	16.5 (≈ 36.8 µM)	21	–
CC(=N\NC(=O)COc1ccc2ccccc2c1)/C(=N\Nc1ccc(Cl)cc1)S(=O)(=O)c1ccccc1	16.5 (≈ 30.8 µM)	8.25 (≈ 15.4 µM)	33 (≈ 61.7 µM)	16.5 (≈ 30.8 µM)	23 mm	inactive	26 mm	28 mm	8.25 (≈ 15.4 µM)	23 mm	30	20 mm	24 mm	inactive	8.25 (≈ 15.4 µM)	24	MIC (Pseudomonas aeruginosa [1]): 16.5 µg/mL (≈ 30.8 µM); MIC (Staphylococcus aureus [11]): 16.5 µg/mL (≈ 30.8 µM)
CC(=N/NC(=O)COc1ccc(Cl)cc1Cl)/C(=N\Nc1ccc(Cl)cc1)S(=O)(=O)c1ccccc1	8.25 (≈ 14.9 µM)	4.12 (≈ 7.45 µM)	8.25 (≈ 14.9 µM)	16.5 (≈ 29.8 µM)	32 mm	26 mm	28 mm	30 mm	4.12 (≈ 7.45 µM)	27 mm	32	29 mm	30 mm	30 mm	4.12 (≈ 7.45 µM)	28	MIC (Pseudomonas aeruginosa [1]): 16.5 µg/mL (≈ 29.8 µM); MIC (Micrococcus luteus [7]): 8.25 µg/mL (≈ 14.9 µM); MIC (Staphylococcus aureus [11]): 8.25 µg/mL (≈ 14.9 µM); MIC (Mycolicibacterium phlei [12]): 4.12 µg/mL (≈ 7.45 µM)
O=C(COc1ccc2ccccc2c1)NNCC(=O)Nc1nccs1	8.25 (≈ 23.1 µM)	–	66 (≈ 185 µM)	33 (≈ 92.6 µM)	22 mm	inactive	inactive	inactive	66 (≈ 185 µM)	inactive	22	18 mm	20 mm	inactive	16.5 (≈ 46.3 µM)	23	–
CC(=N/NC(=O)COc1ccc(Cl)cc1Cl)/C(Cl)=N\Nc1ccc(Br)cc1	16.5 (≈ 33.5 µM)	–	66 (≈ 134 µM)	33 (≈ 67 µM)	22 mm	inactive	inactive	inactive	33 (≈ 67 µM)	inactive	27	18 mm	21 mm	inactive	8.25 (≈ 16.7 µM)	20	–
O=C(COc1ccc2ccccc2c1)NN/C=C(\NNC(=O)COc1ccc2ccccc2c1)c1cc2ccccc2oc1=O	16.5 (≈ 27.5 µM)	–	66 (≈ 110 µM)	33 (≈ 54.9 µM)	20 mm	inactive	inactive	inactive	66 (≈ 110 µM)	inactive	21	18 mm	20 mm	inactive	16.5 (≈ 27.5 µM)	21	–
CC(=N/NC(=O)COc1ccc(Cl)cc1Cl)/C(=N\Nc1ccc(Br)cc1)Sc1ccccc1	16.5 (≈ 29.1 µM)	–	66 (≈ 117 µM)	66 (≈ 117 µM)	20 mm	20 mm	inactive	inactive	66 (≈ 117 µM)	inactive	23	18 mm	20 mm	inactive	33 (≈ 58.3 µM)	18	MIC (Micrococcus luteus [7]): 16.5 µg/mL (≈ 29.1 µM)
CC(=O)N1CCN(c2ccc(OCC3COC(Cn4ccnc4)(c4ccc(Cl)cc4Cl)O3)cc2)CC1 (centres undefined) [KETOCONAZOLE]	–	–	–	–	–	–	–	–	8.25 (≈ 15.5 µM)	–	–	–	–	–	4.12 (≈ 7.76 µM)	–	zone of inhibition at 50 µg/mL (Candida albicans [28]): 22 mm; zone of inhibition at 50 µg/mL (Saccharomyces cerevisiae [29]): 23 mm
CC(=N/NC(=O)COc1ccc2ccccc2c1)/C(Cl)=N\Nc1ccc(Br)cc1	16.5 (≈ 34.8 µM)	–	66 (≈ 139 µM)	33 (≈ 69.7 µM)	21 mm	inactive	inactive	inactive	33 (≈ 69.7 µM)	inactive	24	18 mm	21 mm	inactive	16.5 (≈ 34.8 µM)	21	–
